In ChEMBL document CHEMBL3108751, “Isomannide-based peptidomimetics as inhibitors for human tissue kallikreins 5 and 7” (ACS Med Chem Lett, 2014):
Activity calls are given as the source filed them. The rule behind the calls is not given here.

Tests used:
[1] = biological target: T1, Kallikrein-5 (Homo sapiens, UniProt Q9Y337); assay: Inhibition of human recombinant KLK5 expressed in baculovirus-infected insect cell system using Abz-KLRSSKQ-Eddnp as substrate incubated for 5 mins prior to substrate addition by FRET assay
T1 sequence (Q9Y337 whole entry): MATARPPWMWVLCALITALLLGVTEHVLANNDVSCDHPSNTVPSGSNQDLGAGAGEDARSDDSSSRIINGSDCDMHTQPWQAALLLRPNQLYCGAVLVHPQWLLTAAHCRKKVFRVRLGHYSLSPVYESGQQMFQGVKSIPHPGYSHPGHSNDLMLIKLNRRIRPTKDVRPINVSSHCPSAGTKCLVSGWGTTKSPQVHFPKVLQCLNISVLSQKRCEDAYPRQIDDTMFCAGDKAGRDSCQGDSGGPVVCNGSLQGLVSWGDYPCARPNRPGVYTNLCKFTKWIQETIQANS

[2] = biological target: T2, Kallikrein-7 (Homo sapiens, UniProt P49862); assay: Inhibition of human recombinant KLK7 expressed in baculovirus-infected insect cell system using Abz-KLYSSKQ-Eddnp as substrate incubated for 5 mins prior to substrate addition by FRET assay
[3] = biological target: Kallikrein-6 (Homo sapiens) (UniProt Q92876); assay: Inhibition of human KLK6 at 1 to 500 uM after 5 mins by spectrophotometry
[4] = biological target: Kallikrein-1 (Homo sapiens) (UniProt P06870); assay: Inhibition of human KLK1 at 1 to 500 uM after 5 mins by spectrophotometry
[5] = biological target: T2, Kallikrein-7; assay: Competitive inhibition of human recombinant KLK7 expressed in baculovirus-infected insect cell system using Abz-KLYSSKQ-Eddnp as substrate incubated for 5 mins prior to substrate addition by Lineweaver-Burk plot analysis
Procedure, shortened: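 Mechanism was assessed from rates measured without inhibitor and at three inhibitor concentrations. Lineweaver–Burk plots were used to assign the inhibition type and derive Ki.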

[6] = biological target: T1, Kallikrein-5; assay: Competitive inhibition of human recombinant KLK5 expressed in baculovirus-infected insect cell system using Abz-KLRSSKQ-Eddnp as substrate incubated for 5 mins prior to substrate addition by Lineweaver-Burk plot analysis
Procedure, shortened: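 FRET substrate Abz-KLRSSKQ-EDDnp hydrolysed by KLK5, with no inhibitor and with 0.5, 1.0 and 2.0 μM inhibitor. Lineweaver–Burk plots were fitted by linear regression. Ki was taken from a secondary plot of Km/Vmax against inhibitor concentration.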

[7] = species: Homo sapiens; assay: Selectivity ratio of IC50 for human recombinant KLK5 to IC50 for human recombinant KLK7
[8] = species: Homo sapiens; assay: Selectivity ratio of IC50 for human recombinant KLK7 to IC50 for human recombinant KLK5

Chain of Kallikrein-1 (Homo sapiens) (P06870 25-262 limits assumed): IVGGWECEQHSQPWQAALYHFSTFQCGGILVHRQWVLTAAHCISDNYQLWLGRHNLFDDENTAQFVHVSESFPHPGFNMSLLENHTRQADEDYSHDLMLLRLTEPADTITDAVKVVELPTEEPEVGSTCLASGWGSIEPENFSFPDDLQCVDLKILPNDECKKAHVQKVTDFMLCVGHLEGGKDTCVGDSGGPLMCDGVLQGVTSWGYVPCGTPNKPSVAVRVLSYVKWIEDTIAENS
T2 sequence (P49862 whole entry): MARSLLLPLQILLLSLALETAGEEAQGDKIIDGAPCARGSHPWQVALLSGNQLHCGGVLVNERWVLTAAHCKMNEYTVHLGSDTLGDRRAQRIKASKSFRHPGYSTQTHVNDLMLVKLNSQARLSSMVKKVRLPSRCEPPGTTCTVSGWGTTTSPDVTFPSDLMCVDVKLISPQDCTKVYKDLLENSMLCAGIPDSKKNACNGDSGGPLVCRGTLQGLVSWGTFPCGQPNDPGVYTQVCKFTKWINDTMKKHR

SMILES | IC50 [1] [µM] | IC50 [2] [µM] | inhibition [3] | inhibition [4] | Ki [5] [µM] | Ki [6] [µM] | Ratio IC50 [7] | Ratio IC50 [8]
CC(C)[C@@H](NC(=O)OC(C)(C)C)C(=O)O[C@@H]1CO[C@H]2[C@@H]1OC[C@H]2OCc1ccccc1 | 223 | 239 | inactive | inactive |  |  |  | 
CC(C)(C)OC(=O)N[C@@H](CCCCNC(=O)OCc1ccccc1)C(=O)O[C@@H]1CO[C@H]2[C@@H]1OC[C@H]2OCc1ccccc1 | 9 | 13.7 | inactive | inactive | 1.4 | 0.7 |  | 
CC(C)(C)OC(=O)N[C@H](Cc1c[nH]c2ccccc12)C(=O)O[C@@H]1CO[C@H]2[C@@H]1OC[C@H]2OCc1ccccc1 | 377 | 59.2 | inactive | inactive |  |  | 6 | 
CC(C)(C)OC(=O)N[C@H](CCCN/C(=N\C(=O)OCc1ccccc1)NC(=O)OCc1ccccc1)C(=O)N[C@H]1CO[C@H]2[C@@H]1OC[C@H]2OCc1ccccc1 | 11.8 | 16.9 | inactive | inactive | 2.4 | 1.7 |  | 
O=C(O[C@@H]1CO[C@H]2[C@@H]1OC[C@H]2OCc1ccccc1)[C@H]1CCCN1C(=O)OCc1ccccc1 | 3.7 | 16.6 | inactive | inactive | 1.9 | 0.3 |  | 4
CC(C)(C)OC(=O)N1CCC[C@H]1C(=O)O[C@@H]1CO[C@H]2[C@@H]1OC[C@H]2OCc1ccccc1 | 521 | 24.4 | inactive | inactive | 15.6 |  | 21.3 | 
CC(C)[C@H](NC(=O)OCc1ccccc1)C(=O)N[C@H](Cc1ccccc1)C(=O)N[C@H]1CO[C@H]2[C@@H]1OC[C@H]2OCc1ccccc1 | 21.7 | 56.6 | inactive | inactive | 3.8 | 3.4 |  | 
CC(C)[C@@H](NC(=O)OC(C)(C)C)C(=O)N[C@H]1CO[C@H]2[C@@H]1OC[C@H]2OCc1ccccc1 | 480 | > 1000 | inactive | inactive |  |  |  | 
CC(C)(C)OC(=O)N[C@H](COCc1ccccc1)C(=O)N[C@H]1CO[C@H]2[C@@H]1OC[C@H]2OCc1ccccc1 | 53.9 | 84.5 | inactive | inactive |  |  |  | 
CC(C)(C)OC(=O)N[C@@H](CCCCNC(=O)OCc1ccccc1)C(=O)N[C@H]1CO[C@H]2[C@@H]1OC[C@H]2OCc1ccccc1 | 13.3 | 23.6 | inactive | inactive | 2.9 | 2.4 |  | 
CC(C)(C)OC(=O)N[C@@H](CC(=O)OCc1ccccc1)C(=O)O[C@@H]1CO[C@H]2[C@@H]1OC[C@H]2OCc1ccccc1 | 4.7 | 10.2 | inactive | inactive | 1.3 | 0.6 |  | 
O=C(N[C@H]1CO[C@H]2[C@@H]1OC[C@H]2OCc1ccccc1)[C@H](Cc1ccccc1)NC(=O)[C@@H]1CCCN1C(=O)OCc1ccccc1 | 157 | 249 | inactive | inactive |  |  |  | 
O=C(N[C@H]1CO[C@H]2[C@@H]1OC[C@H]2OCc1ccccc1)[C@H]1CCCN1C(=O)OCc1ccccc1 | 321 | 23.6 | inactive | inactive | 15.1 |  |  | 
CSCC[C@H](NC(=O)OC(C)(C)C)C(=O)N[C@H]1CO[C@H]2[C@@H]1OC[C@H]2OCc1ccccc1 | 37 | 457 | inactive | inactive |  | 26.6 |  | 
O=C(N[C@H]1CO[C@H]2[C@@H]1OC[C@H]2OCc1ccccc1)/C(=C/c1cccs1)NC(=O)c1ccccc1 (stereo in doubt) | 99.2 | 13.3 |  |  | 1.8 | 70.7 |  | 
CC(C)(C)OC(=O)N[C@H](Cc1c[nH]c2ccccc12)C(=O)N[C@H]1CO[C@H]2[C@@H]1OC[C@H]2OCc1ccccc1 | 39.2 | 418 | inactive | inactive |  | 28.2 |  | 
Cc1ccc(S(=O)(=O)n2cnc(C[C@H](NC(=O)OC(C)(C)C)C(=O)N[C@H]3CO[C@H]4[C@@H]3OC[C@H]4OCc3ccccc3)c2)cc1 | 157 | 27.8 | inactive | inactive | 4.4 |  | 6 | 
CC(C)(C)OC(=O)N[C@H](COCc1ccccc1)C(=O)O[C@@H]1CO[C@H]2[C@@H]1OC[C@H]2OCc1ccccc1 | 15.5 | 16 | inactive | inactive | 2.3 | 2.4 |  | 
CSCC[C@H](NC(=O)OC(C)(C)C)C(=O)O[C@@H]1CO[C@H]2[C@@H]1OC[C@H]2OCc1ccccc1 | 357 | 28.7 | inactive | inactive | 18.4 |  |  | 
O=C(OC1CO[C@H]2[C@@H]1OC[C@H]2OCc1ccccc1)[C@H](Cc1ccccc1)NC(=O)[C@@H]1CCCN1C(=O)OCc1ccccc1 (single isomer, unassigned) | 3.9 | 19.6 | inactive | inactive | 2.8 | 0.4 |  | 5
